ChEMBL document CHEMBL1132237, “Fluorination of 3-(3-(piperidin-1-yl)propyl)indoles and 3-(3-(piperazin-1-yl)propyl)indoles gives selective human 5-HT1D receptor ligands with improved pharmacokinetic profiles” (J Med Chem, 1999)

Legend:
[1] = biological target: Serotonin 1 receptors; 5-HT1B & 5-HT1D (Homo sapiens) (UniProt P28222+P28221); assay: Selectivity towards 5-HT1D and to that of 5-HT1B in CHO cells; type: cell-based
How it was run: (§1)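 Radioligand binding to human 5-HT1D and 5-HT1B receptors stably expressed in CHO cells. Radioligand was used at approximately its KD for each receptor. IC50 values are the logarithmic mean of 2–5 independent determinations, each run in duplicate. Maximum variance from the mean of log(IC50) was 4%. Selectivity is IC50(1B)/IC50(1D).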

[2] = biological target: T1, 5-hydroxytryptamine receptor 1B (Homo sapiens, UniProt P28222); assay: Efficacy was evaluated relative to human 5-HT1B receptor using [35S]GTP-gamma-S, as radioligand; type: functional
T1 sequence (P28222 whole entry): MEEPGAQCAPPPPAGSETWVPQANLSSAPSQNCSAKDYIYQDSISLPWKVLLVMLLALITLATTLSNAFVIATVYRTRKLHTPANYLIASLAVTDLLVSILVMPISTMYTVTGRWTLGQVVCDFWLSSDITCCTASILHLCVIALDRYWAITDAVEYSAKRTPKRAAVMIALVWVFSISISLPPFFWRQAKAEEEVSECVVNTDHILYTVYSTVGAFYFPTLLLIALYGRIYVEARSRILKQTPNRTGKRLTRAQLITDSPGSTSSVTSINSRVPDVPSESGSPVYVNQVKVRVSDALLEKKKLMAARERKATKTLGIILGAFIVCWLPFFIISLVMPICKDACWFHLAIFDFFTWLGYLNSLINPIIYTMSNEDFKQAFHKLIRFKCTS

[3] = biological target: T2, 5-hydroxytryptamine receptor 1D (Homo sapiens, UniProt P28221); assay: Displacement of specific [3H]5-HT binding to cloned human 5-hydroxytryptamine 1D receptor expressed in CHO cells; type: cell-based; how it was run: as §1
T2 sequence (P28221 whole entry): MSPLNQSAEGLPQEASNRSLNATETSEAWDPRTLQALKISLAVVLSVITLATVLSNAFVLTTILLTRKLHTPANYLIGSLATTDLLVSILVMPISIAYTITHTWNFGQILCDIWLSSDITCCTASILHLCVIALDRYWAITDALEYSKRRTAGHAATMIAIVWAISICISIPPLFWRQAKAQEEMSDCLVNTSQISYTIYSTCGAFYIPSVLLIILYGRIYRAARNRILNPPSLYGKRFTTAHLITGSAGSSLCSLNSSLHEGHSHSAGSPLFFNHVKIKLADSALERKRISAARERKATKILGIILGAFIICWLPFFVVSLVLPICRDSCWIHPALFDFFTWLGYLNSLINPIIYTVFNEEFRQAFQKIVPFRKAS

[4] = biological target: T1, 5-hydroxytryptamine receptor 1B; assay: Displacement of specific [3H]5-HT binding to cloned human 5-hydroxytryptamine 1B receptor expressed in CHO cells; type: cell-based; how it was run: as §1
[5] = biological target: T1, 5-hydroxytryptamine receptor 1B; assay: Agonist-induced [35S]GTP-gamma-S, binding in CHO cells stably transfected with human 5-hydroxytryptamine 1B receptor; type: functional, cell-based
How it was run: (§2)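 [35S]GTPγS binding stimulated by agonist, measured in CHO cells stably transfected with the human 5-HT1D or 5-HT1B receptor. EC50 values are the logarithmic mean of 2–3 independent determinations. Maximum variance of individual log(EC50) values from the mean was 4%.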

[6] = biological target: T2, 5-hydroxytryptamine receptor 1D; assay: Agonist-induced [35S]GTP-gamma-S, binding in CHO cells stably transfected with human 5-hydroxytryptamine 1D receptor; type: functional, cell-based; how it was run: as §2
[7] = biological target: T2, 5-hydroxytryptamine receptor 1D; assay: Efficacy was evaluated relative to human 5-hydroxytryptamine 1D receptor using [35S]GTP-gamma-S, as radioligand; type: functional
[8] = test system: Rattus norvegicus; assay: Oral absorption study in rat plasma obtained from cardiac blood samples after 2 hours of administration of 3 mg/kg orally; type: functional, organism-based; set-up: dose 3 mg/kg
How it was run: (§3)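 Male Sprague–Dawley rats, fasted overnight and with no surgery, received 3 mg/kg orally as a 0.6 mg/mL solution in PEG 400:5 mM HCl (25:75 v/v). Terminal blood was taken from the heart and hepatic portal vein under isoflurane at 0.5 and 2 h, three rats per time point. Plasma drug was measured by electrospray mass spectrometry. Values are mean ± SEM.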

[9] = test system: Rattus norvegicus; assay: Oral absorption study in rat plasma obtained from hepatic portal vein after 0.5 hours of administration of 3 mg/kg orally; type: functional, organism-based; set-up: dose 3 mg/kg; how it was run: as §3
[10] = test system: Rattus norvegicus; assay: Oral absorption study in rat plasma obtained from cardiac blood samples after 0.5 hours of administration of 3 mg/kg orally; type: functional, organism-based; set-up: dose 3 mg/kg; how it was run: as §3
[11] = test system: Rattus norvegicus; assay: Oral absorption study in rat plasma obtained from hepatic portal vein after 2 hours of administration of 3 mg/kg orally; type: functional, organism-based; set-up: dose 3 mg/kg; how it was run: as §3
[12] = pKa value by potentiometric method; type: physicochemical
How it was run: (§4)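 Potentiometric titration in MeOH–H2O cosolvent with ionic strength set by 0.15 M KCl. Three titrations at different water/cosolvent ratios gave psKa values. Aqueous pKa was obtained by Yasuda–Shedlovsky extrapolation to 100% water, plotting psKa + log[H2O] against 1/ε.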

[13] = pKa value by potentiometric; type: physicochemical; how it was run: as §4

Selectivity [1]	IC50 [3]	IC50 [4]	SMILES	other results
343	–	–	Fc1cccc(CCN2CCN(CC(F)Cc3c[nH]c4ccc(-n5cnnc5)cc34)CC2)c1 (stereo in doubt; 25) [listing 1 of 2 here]	Efficacy [2]: 25%
31	0.7 nM	22 nM	Fc1cccc(CCC2(F)CCN(CCCc3c[nH]c4ccc(-n5cnnc5)cc34)CC2)c1	Efficacy [2]: 88%; EC50 [5]: 440 nM; EC50 [6]: 5 nM
200	1.8 nM	360 nM	OC(Cc1c[nH]c2ccc(-n3cnnc3)cc12)CN1CCN(Cc2ccccc2)CC1 (configuration not stated)	–
47	0.6 nM	28 nM	CC(CC1(F)CCN(CCCc2c[nH]c3ccc(-n4cnnc4)cc23)CC1)c1ccccc1 (configuration not stated)	Efficacy [2]: 85%; EC50 [5]: 510 nM; EC50 [6]: 2.6 nM; Efficacy [7]: 86%
34	5 nM	170 nM	F[C@H]1CN(CCCc2c[nH]c3ccc(-n4cnnc4)cc23)CC[C@@H]1NCc1ccccc1C(F)(F)F	–
98	5.5 nM	540 nM	Fc1ccc(CCN2CCN(CC(F)Cc3c[nH]c4ccc(-n5cnnc5)cc34)CC2)cc1 (configuration not stated)	–
60	35 nM	2100 nM	CN(Cc1ccccc1)C1CCN(CC(F)(F)Cc2c[nH]c3ccc(-n4cnnc4)cc23)CC1	–
25	2 nM	49 nM	FC1(CCc2ccccc2)CCN(CCCc2c[nH]c3ccc(-n4cnnc4)cc23)CC1	–
–	0.1 nM	3.1 nM	Fc1ccccc1CC1(F)CCN(CCCc2c[nH]c3ccc(-n4cnnc4)cc23)CC1	–
–	3.5 nM	1200 nM	Fc1cccc(CCN2CCN(CC(F)Cc3c[nH]c4ccc(-n5cnnc5)cc34)CC2)c1 (stereo in doubt; 25) [listing 2 of 2 here]	EC50 [5]: 810 nM; EC50 [6]: 3.8 nM
18	12 nM	220 nM	CN(Cc1ccccc1)[C@H]1CCN(CCCc2c[nH]c3ccc(-n4cnnc4)cc23)C[C@H]1F	Plasma concentration [8]: 3 ng/mL; Plasma concentration [9]: 216 ng/mL; Plasma concentration [10]: 2 ng/mL; Plasma concentration [11]: 136 ng/mL; pKa [12]: 8
20	0.8 nM	16 nM	Fc1ccccc1CCC1(F)CCN(CCCc2c[nH]c3ccc(-n4cnnc4)cc23)CC1	–
196	–	–	Fc1cccc(CCN2CCN(CC(F)Cc3c[nH]c4ccc(-n5cnnc5)cc34)CC2)c1 (stereo in doubt; 28) [listing 1 of 2 here]	–
104	56 nM	5800 nM	FC(F)(Cc1c[nH]c2ccc(-n3cnnc3)cc12)CN1CCC(CCc2ccccc2)CC1	–
290	6.2 nM	1800 nM	CC(CN1CCN(CC(F)(F)Cc2c[nH]c3ccc(-n4cnnc4)cc23)CC1)c1ccccc1 (configuration not stated)	Efficacy [2]: 53%; EC50 [5]: 5100 nM; EC50 [6]: 16 nM; Efficacy [7]: 123%
556	1.8 nM	1000 nM	CC(CN1CCN(CC(F)(F)Cc2c[nH]c3ccc(-n4cnnc4)cc23)CC1)c1ccc(F)cc1 (configuration not stated)	–
13	0.4 nM	5.3 nM	Fc1cccc(CC2(F)CCN(CCCc3c[nH]c4ccc(-n5cnnc5)cc34)CC2)c1	–
67	2.1 nM	140 nM	CN(Cc1ccccc1)C1CCN(CCCc2c[nH]c3ccc(-n4cnnc4)cc23)CC1	Plasma concentration [8]: 5 ng/mL; Efficacy [2]: 77%; EC50 [5]: 1400 nM; Plasma concentration [9]: 4 ng/mL; Plasma concentration [10]: < 1 ng/mL; Plasma concentration [11]: 66 ng/mL; EC50 [6]: 1.5 nM; pKa [13]: 9.3

Selectivity [1]	IC50 [3]	IC50 [4]	SMILES	other results
111	4.7 nM	520 nM	Fc1ccccc1CCN1CCN(CC(F)Cc2c[nH]c3ccc(-n4cnnc4)cc23)CC1 (configuration not stated)	–
17	13 nM	220 nM	CN(Cc1ccccc1C(F)(F)F)[C@H]1CCN(CCCc2c[nH]c3ccc(-n4cnnc4)cc23)C[C@@H]1F	pKa [12]: 6.9
310	1 nM	310 nM	CC(CN1CCN(CC(F)Cc2c[nH]c3ccc(-n4cnnc4)cc23)CC1)c1ccc(F)cc1 (configuration not stated)	Efficacy [2]: 79%; EC50 [5]: 1700 nM; EC50 [6]: 1.6 nM; Efficacy [7]: 106%
17	78 nM	1300 nM	FC(F)(Cc1c[nH]c2ccc(-n3cnnc3)cc12)CN1CCC(Cc2ccccc2)CC1	pKa [12]: 6.7
311	0.9 nM	280 nM	CC(CN1CCN(CC(F)Cc2c[nH]c3ccc(-n4cnnc4)cc23)CC1)c1cccc(F)c1 (configuration not stated)	Efficacy [2]: 87%; EC50 [5]: 1500 nM; EC50 [6]: 1.9 nM; Efficacy [7]: 112%
25	1 nM	25 nM	Fc1ccc(CCC2(F)CCN(CCCc3c[nH]c4ccc(-n5cnnc5)cc34)CC2)cc1	–
24	9.3 nM	220 nM	CN(Cc1ccccc1C(F)(F)F)[C@H]1CCN(CCCc2c[nH]c3ccc(-n4cnnc4)cc23)C[C@H]1F	pKa [12]: 7.7
117	5.8 nM	680 nM	Fc1cccc(CCN2CCN(C[C@@H](F)Cc3c[nH]c4ccc(-n5cnnc5)cc34)CC2)c1	–
22	–	1200 nM	CN(Cc1ccccc1)C1CCN(CC(F)Cc2c[nH]c3ccc(-n4cnnc4)cc23)CC1 (configuration not stated)	Plasma concentration [8]: 10 ng/mL; Efficacy [2]: 59%; EC50 [5]: 10300 nM; Plasma concentration [9]: 57 ng/mL; Plasma concentration [10]: 2 ng/mL; Plasma concentration [11]: 217 ng/mL; pKa [12]: 8.5
137	6.8 nM	930 nM	FC(Cc1c[nH]c2ccc(-n3cnnc3)cc12)CN1CCN(CCc2ccccc2)CC1 (configuration not stated)	–
26	280 nM	7200 nM	FC(F)(Cc1c[nH]c2ccc(-n3cnnc3)cc12)CN1CCC(COc2ccccc2)CC1	–
100	30 nM	3000 nM	FC(Cc1c[nH]c2ccc(-n3cnnc3)cc12)CN1CCC(OCc2ccccc2)CC1 (configuration not stated)	–
6	2.1 nM	13 nM	CN(Cc1ccccc1)[C@H]1CCN(CCCc2c[nH]c3ccc(-n4cnnc4)cc23)C[C@@H]1F	–
47	0.3 nM	14 nM	FC1(Cc2ccccc2C(F)(F)F)CCN(CCCc2c[nH]c3ccc(-n4cnnc4)cc23)CC1	Efficacy [2]: 91%; EC50 [5]: 290 nM; EC50 [6]: 0.2 nM; Efficacy [7]: 61%
380	1 nM	380 nM	CC(CN1CCN(CC(F)Cc2c[nH]c3ccc(-n4cnnc4)cc23)CC1)c1ccccc1F (configuration not stated)	–
–	5.1 nM	1000 nM	Fc1cccc(CCN2CCN(CC(F)Cc3c[nH]c4ccc(-n5cnnc5)cc34)CC2)c1 (stereo in doubt; 28) [listing 2 of 2 here]	–
23	13 nM	300 nM	F[C@@H]1CN(CCCc2c[nH]c3ccc(-n4cnnc4)cc23)CC[C@@H]1NCc1ccccc1C(F)(F)F	–

SMILES	Selectivity [1]	IC50 [3]	IC50 [4]	other results
FC1(Cc2ccccc2)CCN(CCCc2c[nH]c3ccc(-n4cnnc4)cc23)CC1	17	0.9 nM	15 nM	Plasma concentration [8]: 35 ng/mL; Efficacy [2]: 67%; EC50 [5]: 66 nM; Plasma concentration [9]: 570 ng/mL; Plasma concentration [10]: 52 ng/mL; Plasma concentration [11]: 273 ng/mL; EC50 [6]: 0.4 nM; pKa [12]: 8.8
c1ccc(CN2CCN(CCCc3c[nH]c4ccc(-n5cnnc5)cc34)CC2)cc1	79	0.14 nM	–	Plasma concentration [9]: 168 ng/mL; Plasma concentration [10]: 42 ng/mL; pKa [13]: 8.2
c1ccc(CC2CCN(CCCc3c[nH]c4ccc(-n5cnnc5)cc34)CC2)cc1	63	0.3 nM	19 nM	Plasma concentration [8]: < 2 ng/mL; Efficacy [2]: 62%; EC50 [5]: 120 nM; Plasma concentration [9]: 25 ng/mL; Plasma concentration [10]: < 2 ng/mL; Plasma concentration [11]: 33 ng/mL; pKa [13]: 9.7
